Measurements from ChEMBL document CHEMBL4330063, “New naphthopyran analogues of LY290181 as potential tumor vascular-disrupting agents” (Eur J Med Chem, 2019).
Active and inactive are the calls of the source. No cut-off for these calls is given here.

Experiments:
HT-29 [1] = test: Cell cycle arrest in human HT-29 cells assessed as accumulation of cells at G2/M phase at 100 nM after 24 hrs by propidium iodide staining-based flow cytometric analysis (reference value: 11.4 +/- 1.4%); format: functional
HT-29 [2] = test: Cell cycle arrest in human HT-29 cells assessed as accumulation of cells at sub G1 phase at 100 nM after 24 hrs by propidium iodide staining-based flow cytometric analysis (reference value: 1.2 +/- 0.3%); format: functional
518A2 [3] = test: Antiproliferative activity against human 518A2 cells after 72 hrs by MTT assay; format: functional, cell-based; details: for IC50: 518A2, 72 h
Procedure, shortened: (§1)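 MTT read-out after 72 h of continuous exposure. Viability is expressed as percentage of viable cells relative to untreated controls. IC50 comes from dose-response curves. Values are means±SD of four independent experiments (two for some entries). DMSO was below 1%, with vehicle controls at equal DMSO. Precipitation was excluded spectrometrically and microscopically.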

Chorioallantoic membrane [4] = test: Antiangiogenic activity in Leghorn chicken embryo chorioallantoic membrane assessed as induction of irritation at 5 nmol after 6 to 24 hrs by light microscopic analysis; format: functional, tissue-based; details: Gallus gallus
Procedure, shortened: (§2)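 Fertilized chicken eggs, CAM assay. Compound was applied topically into a small silicon foil ring placed on the CAM. The membrane and its extraembryonal blood vessels were monitored over 24 h, with observations at 6 h and 24 h post application.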

HT-29 [5] = test: Cell cycle arrest in human HT-29 cells assessed as accumulation of cells at G2/M phase at 350 nM after 24 hrs by propidium iodide staining-based flow cytometric analysis (reference value: 11.4 +/- 1.4%); format: functional
HT-29 [6] = test: Cell cycle arrest in human HT-29 cells assessed as accumulation of cells at sub G1 phase at 250 nM after 24 hrs by propidium iodide staining-based flow cytometric analysis (reference value: 1.2 +/- 0.3%); format: functional
518A2 [7] = test: Induction of cell cycle arrest in human 518A2 cells; format: functional, cell-based
518A2 [8] = test: Induction of apoptosis in human 518A2 cells assessed as accumulation at subG1 phase; format: functional, cell-based
518A2 [9] = test: Induction of apoptosis in human 518A2 cells at 100 nM after 24 hrs by TUNEL assay relative to control; format: functional
Chorioallantoic membrane [10] = test: Antiangiogenic activity in Leghorn chicken embryo chorioallantoic membrane assessed as induction of contraction at 5 nmol after 6 to 24 hrs by light microscopic analysis; format: functional, tissue-based; details: Gallus gallus; procedure, shortened: as §2
[11] = Toxicity in human A2780 cells xenografted nude mouse at 30 mg/kg administered on every other day and measured after 24 hrs; format: organism-based; details: in vivo
518A2 [12] = test: Antimigratory activity against human 518A2 cells at 50 nM after 48 hrs by wound healing assay; format: functional, cell-based
HT-29 [13] = test: Cell cycle arrest in human HT-29 cells assessed as accumulation of cells at G1 phase at 250 nM after 24 hrs by propidium iodide staining-based flow cytometric analysis (reference value: 75.1 +/- 1.1%); format: functional
518A2 [14] = test: Effect on F-actin in human 518A2 cells assessed as thick stress fibers formation at 100 nM after 3 hrs by DAPI staining-based fluorescence microscopic analysis; format: cell-based
Procedure, shortened: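 518A2 melanoma cells were treated with 100 nM for 3 h. Filamentous actin was fluorescence-labelled, nuclei were counterstained with DAPI, and the cells were imaged by fluorescence microscopy. Images come from two independent experiments.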

HT-29 [15] = test: Cell cycle arrest in human HT-29 cells assessed as accumulation of cells at S phase at 250 nM after 24 hrs by propidium iodide staining-based flow cytometric analysis (reference value: 12.3 +/- 0.4%); format: functional
HT-29 [16] = test: Cell cycle arrest in human HT-29 cells assessed as accumulation of cells at G1 phase at 350 nM after 24 hrs by propidium iodide staining-based flow cytometric analysis (reference value: 75.1 +/- 1.1%); format: functional
Chorioallantoic membrane [17] = test: Antiangiogenic activity in Leghorn chicken embryo chorioallantoic membrane assessed as reduction in size of main blood vessels at 5 nmol after 6 hrs by light microscopic analysis; format: functional, tissue-based; details: Gallus gallus; procedure, shortened: as §2
HT-29 [18] = test: Antiproliferative activity against human HT-29 cells after 72 hrs by MTT assay; format: functional, cell-based; details: HT-29, 72 h; procedure, shortened: as §1
[19] = Antiproliferative activity against human A2780cis cells after 72 hrs by SRB assay; format: functional, cell-based
Procedure, shortened: (§3)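 Ovarian A2780 and cisplatin-resistant A2780cis cells were exposed for 72 h and stained with SRB. IC50 comes from dose-response curves, as means±SD of three independent experiments. Final DMSO was below 1%, with matched vehicle controls.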

PANC-1 = test: Antiproliferative activity against human PANC1 cells after 72 hrs by MTT assay; format: functional, cell-based; details: PANC-1, 72 h; procedure, shortened: as §1
[20] = Antiproliferative activity against human KB-V1/Vbl cells after 72 hrs by MTT assay; format: functional, cell-based; procedure, shortened: as §1
[21] = Antiproliferative activity against human MCF7/Topo cells after 72 hrs by MTT assay; format: functional, cell-based; procedure, shortened: as §1
A2780 = test: Antiproliferative activity against human A2780 cells after 72 hrs by SRB assay; format: functional, cell-based; details: A2780, 72 h; procedure, shortened: as §3
Tubulin = Tubulin (Sus scrofa, UniProt P02554+P02550); test: Inhibition of porcine brain tubulin polymerization after 2 hrs
HCT-116 = test: Antiproliferative activity against human HCT116 cells after 72 hrs by MTT assay; format: functional, cell-based; details: HCT-116, 72 h; procedure, shortened: as §1
HT-29 [22] = test: Cell cycle arrest in human HT-29 cells assessed as accumulation of cells at G2/M phase at 250 nM after 24 hrs by propidium iodide staining-based flow cytometric analysis (reference value: 11.4 +/- 1.4%); format: functional
HT-29 [23] = test: Cell cycle arrest in human HT-29 cells assessed as accumulation of cells at S phase at 350 nM after 24 hrs by propidium iodide staining-based flow cytometric analysis (reference value: 12.3 +/- 0.4%); format: functional
HT-29 [24] = test: Cell cycle arrest in human HT-29 cells assessed as accumulation of cells at G2/M phase after 24 hrs by propidium iodide staining-based flow cytometric analysis; format: functional
HT-29 [25] = test: Cell cycle arrest in human HT-29 cells assessed as accumulation of cells at G1 phase at 100 nM after 24 hrs by propidium iodide staining-based flow cytometric analysis (reference value: 75.1 +/- 1.1%); format: functional
HT-29 [26] = test: Cell cycle arrest in human HT-29 cells assessed as accumulation of cells at sub G1 phase at 350 nM after 24 hrs by propidium iodide staining-based flow cytometric analysis (reference value: 1.2 +/- 0.3%); format: functional
Chorioallantoic membrane [27] = test: Antiangiogenic activity in Leghorn chicken embryo chorioallantoic membrane assessed as induction of hemorrhages at 5 nmol after 6 hrs by light microscopic analysis; format: functional, tissue-based; details: Gallus gallus; procedure, shortened: as §2
Tubulin (Homo sapiens) = Tubulin (Homo sapiens) (UniProt P68371+Q9H4B7+P0DPH7+P68366+Q13509+Q71U36+P04350+Q3ZCM7+P07437+P68363+Q9BQE3+Q6PEY2+Q13885+Q9BVA1+Q9BUF5); test: Induction of microtubule disruption in human 518A2 cells at 100 nM after 3 hrs by DAPI staining-based fluorescence microscopic analysis; format: cell-based
Procedure, shortened: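 Microtubule organization in 518A2 melanoma cells was checked by tubulin immunofluorescence staining after 3 h exposure to 100 nM, with DAPI as the nuclear counterstain. Images come from two independent experiments.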

HT-29 [28] = test: Cell cycle arrest in human HT-29 cells assessed as accumulation of cells at S phase at 100 nM after 24 hrs by propidium iodide staining-based flow cytometric analysis (reference value: 12.3 +/- 0.4%); format: functional
Chorioallantoic membrane [29] = test: Antiangiogenic activity in Leghorn chicken embryo chorioallantoic membrane assessed as effect on blood vessel length at 5 nmol after 6 hrs by light microscopic analysis; format: functional, tissue-based; details: Gallus gallus; procedure, shortened: as §2
DLD-1 = test: Antiproliferative activity against human DLD1 cells after 72 hrs by MTT assay; format: functional, cell-based; details: DLD-1, 72 h; procedure, shortened: as §1
Chorioallantoic membrane [30] = test: Antiangiogenic activity in Leghorn chicken embryo chorioallantoic membrane assessed as reduction in blood vessel area at 5 nmol after 6 hrs by light microscopic analysis relative to control; format: functional, tissue-based; set-up: scale not given: the % may be the effect or the level left; details: Gallus gallus
Procedure, shortened: (§4)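 The CAM assay was run with topical application into a silicon foil ring atop the CAM of fertilized chicken eggs. Area covered by blood vessels was quantified by fractal analysis relative to control.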

EA.hy 926 [31] = test: Antiproliferative activity against human EAhy926 cells after 72 hrs by MTT assay; format: functional, cell-based; details: EA.hy 926, 72 h; procedure, shortened: as §1
EA.hy 926 [32] = test: Cytotoxicity against human EAhy926 cells at 100 nM after 24 hrs by MTT assay relative to control; format: cell-based; details: ea.hy 926, 24 h, 0.1 µM
EA.hy 926 [33] = test: Antiangiogenic activity against human EAhy926 cells assessed as inhibition of tube formation on matrigel at 100 nM after 24 hrs by light microscopic analysis; format: functional, cell-based
Procedure, shortened: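 Ea.Hy926 endothelial hybrid cells were seeded on matrigel with compound and examined for tubular/cord-like network formation versus untreated controls. Viability under the same conditions was checked in parallel by MTT to exclude cytotoxic effects.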

Tubulin (Sus scrofa) = Tubulin (Sus scrofa) (UniProt P02554+P02550); test: Inhibition of porcine brain tubulin polymerization at 10 uM after 2 hrs relative to control
Procedure, shortened: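 In a brief single-concentration run, purified tubulin polymerization was measured at 10 µM and expressed as percent of vehicle-treated controls.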

Chorioallantoic membrane [34] = test: Antiangiogenic activity in Leghorn chicken embryo chorioallantoic membrane assessed as effect on blood vessel length at 2.5 nmol after 6 hrs by light microscopic analysis; format: functional, tissue-based; details: Gallus gallus; procedure, shortened: as §2
Chorioallantoic membrane [35] = test: Antiangiogenic activity in Leghorn chicken embryo chorioallantoic membrane assessed as induction of hemorrhages at 2.5 nmol after 24 hrs by light microscopic analysis; format: functional, tissue-based; details: Gallus gallus; procedure, shortened: as §2
Chorioallantoic membrane [36] = test: Antiangiogenic activity in Leghorn chicken embryo chorioallantoic membrane assessed as reduction in blood vessel area at 2.5 nmol after 6 hrs by light microscopic analysis relative to control; format: functional, tissue-based; details: Gallus gallus; procedure, shortened: as §4
Chorioallantoic membrane [37] = test: Antiangiogenic activity in Leghorn chicken embryo chorioallantoic membrane assessed as induction of corrosion at 2.5 nmol after 24 hrs by light microscopic analysis; format: functional, tissue-based; details: Gallus gallus; procedure, shortened: as §2
Chorioallantoic membrane [38] = test: Antiangiogenic activity in Leghorn chicken embryo chorioallantoic membrane assessed as disruption of bigger blood vessels at 2.5 nmol after 6 hrs by light microscopic analysis; format: functional, tissue-based; details: Gallus gallus; procedure, shortened: as §2

Tubulin (Sus scrofa), sequence (P02550 whole entry, looked up): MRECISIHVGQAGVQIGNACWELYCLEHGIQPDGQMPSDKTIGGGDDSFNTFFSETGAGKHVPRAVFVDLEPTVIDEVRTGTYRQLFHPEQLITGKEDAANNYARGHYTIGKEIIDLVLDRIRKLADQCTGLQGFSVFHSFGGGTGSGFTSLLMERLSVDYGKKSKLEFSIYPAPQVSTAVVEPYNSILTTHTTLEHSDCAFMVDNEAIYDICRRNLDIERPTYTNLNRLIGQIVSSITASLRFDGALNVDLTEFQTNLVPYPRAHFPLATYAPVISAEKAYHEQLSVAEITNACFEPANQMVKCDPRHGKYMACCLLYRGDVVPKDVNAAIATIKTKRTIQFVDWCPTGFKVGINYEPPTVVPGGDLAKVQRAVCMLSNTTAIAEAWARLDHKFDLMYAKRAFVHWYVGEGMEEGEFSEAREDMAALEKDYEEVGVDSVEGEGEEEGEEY
Tubulin (Sus scrofa), sequence (P02554 whole entry, looked up): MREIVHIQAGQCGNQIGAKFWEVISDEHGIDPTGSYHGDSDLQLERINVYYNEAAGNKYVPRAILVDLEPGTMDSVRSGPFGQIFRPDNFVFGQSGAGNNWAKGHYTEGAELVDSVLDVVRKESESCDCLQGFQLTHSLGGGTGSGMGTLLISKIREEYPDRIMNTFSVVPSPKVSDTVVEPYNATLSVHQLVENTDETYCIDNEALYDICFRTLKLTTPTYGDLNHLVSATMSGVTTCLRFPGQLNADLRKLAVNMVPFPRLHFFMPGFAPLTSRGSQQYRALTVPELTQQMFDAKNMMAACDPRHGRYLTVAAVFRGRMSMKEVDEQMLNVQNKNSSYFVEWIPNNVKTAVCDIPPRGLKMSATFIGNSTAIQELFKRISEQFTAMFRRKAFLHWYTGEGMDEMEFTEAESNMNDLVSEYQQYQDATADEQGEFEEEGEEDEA

## COc1c(Br)cc(C2C(C#N)=C(N)Oc3c2ccc2ccccc32)cc1Br (stereo not drawn)
HT-29 [1]
  Activity: 26.1%
HT-29 [2]
  Activity: 2.7%
518A2 [3]
  Activity: Dose-dependent effect
  IC50: 0.0244 µM
Chorioallantoic membrane [4]
  Activity: Active
HT-29 [5]
  Activity: 64.3%
HT-29 [6]
  Activity: 4.4%
518A2 [7]
  Activity: inactive
518A2 [8]
  Activity: Active
518A2 [9]
  Activity: 46.5%
Chorioallantoic membrane [10]
  Activity: Active
[11]
  Activity: Toxic
518A2 [12]
  Activity: Active
HT-29 [13]
  Activity: 26.8%
518A2 [14]
  Activity: Active
HT-29 [15]
  Activity: 13.9%
HT-29 [16]
  Activity: 19.9%
Chorioallantoic membrane [17]
  Activity: Active
HT-29 [18]
  IC50: 0.0521 µM
[19]
  IC50: 0.0158 µM
PANC-1
  IC50: 0.0147 µM
[20]
  IC50: 0.0334 µM
[21]
  IC50: 0.0248 µM
A2780
  IC50: 0.0121 µM
Tubulin
  I50: 13 µM
HCT-116
  IC50: 0.0191 µM
HT-29 [22]
  Activity: 55%
HT-29 [23]
  Activity: 10.6%
HT-29 [24]
  Activity: Dose-dependent effect
HT-29 [25]
  Activity: 51.8%
HT-29 [26]
  Activity: 5.3%
Chorioallantoic membrane [27]
  Activity: inactive
Tubulin (Homo sapiens)
  Activity: Active
HT-29 [28]
  Activity: 19.4%
Chorioallantoic membrane [29]
  Activity: Active
DLD-1
  IC50: 0.0395 µM
Chorioallantoic membrane [30]
  Activity: 45%
EA.hy 926 [31]
  IC50: 0.0159 µM
EA.hy 926 [32]
  Activity: > 68%
EA.hy 926 [33]
  Activity: Active

## N#CC1=C(N)Oc2c(ccc3ccccc23)C1c1ccc(Cl)c(F)c1 (stereo not drawn)
HT-29 [1]
  Activity: 20.5%
HT-29 [2]
  Activity: 9.3%
518A2 [3]
  Activity: Dose-dependent effect
  IC50: 0.425 µM
HT-29 [5]
  Activity: 34%
HT-29 [6]
  Activity: 25%
HT-29 [13]
  Activity: 15.4%
Tubulin (Sus scrofa)
  inhibition: 44.1%
HT-29 [15]
  Activity: 9.4%
HT-29 [16]
  Activity: 21%
HT-29 [18]
  IC50: 0.172 µM
[19]
  IC50: 0.0573 µM
A2780
  IC50: 0.0485 µM
HT-29 [22]
  Activity: 50.4%
HT-29 [23]
  Activity: 14.9%
HT-29 [25]
  Activity: 56%
HT-29 [26]
  Activity: 27%
HT-29 [28]
  Activity: 14.7%

## COc1ccc(/C=C\c2cc(OC)c(OC)c(OC)c2)cc1O
Chorioallantoic membrane [34]
  Activity: Active
Chorioallantoic membrane [35]
  Activity: Active
Chorioallantoic membrane [36]
  Activity: Active
Chorioallantoic membrane [37]
  Activity: Active
Chorioallantoic membrane [38]
  Activity: Active
